This note sets out measurements from the EternaBench riboswitch data.

Data set [1] deals with MS2 coat protein. The data set can be described thus: apparent Kd, MS2 coat protein; higher = weaker binding; RNA-MaP array; theophylline 2 mM where present. In a few lines:
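Designs were transcribed by stalled E. coli RNA polymerase on Illumina sequencing-chip clusters. They were titrated with SNAP-549-labelled MS2 coat protein from 0.7 or 1.5 nM, doubling to 3 µM, in 100 mM Tris-HCl pH 7.5, 80 mM KCl, 4 mM MgCl2, BSA, DTT, yeast tRNA and Tween-20, without and then with constant ligand. The apparent Kd is the median of filtered per-cluster fits after normalisation of green signal to red-channel RNA signal and control-cluster median Fmax.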

The subject of data set [2] is MS2 coat protein. The data set can be described thus: apparent Kd, MS2 coat protein; higher = weaker binding; RNA-MaP array. Put shortly: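 Designed RNAs were produced on an Illumina sequencing chip by transcription of sequenced DNA templates. Binding to fluorescently labeled MS2 coat protein (1.5 nM to 3 μM) was measured at room temperature with or without input ligand. The apparent Kd is the median of per-cluster binding-curve fits. Designs were excluded when measured on fewer than 10 clusters.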

[3] abbreviates: designed as: ON switch for theophylline, no ligand.
Setting [4] is: ligand present: theophylline, designed as: ON switch for theophylline.
The mark [5] stands for this setting: designed as: OFF switch for flavin mononucleotide, no ligand.
Setting [6] is: ligand present: flavin mononucleotide, designed as: OFF switch for flavin mononucleotide.
The mark [7] stands for this setting: designed as: ON switch for flavin mononucleotide, no ligand.
Where [8] appears, read: ligand present: flavin mononucleotide, designed as: ON switch for flavin mononucleotide.

Usually apparent Kd stands for the concentration giving half-maximal binding under the conditions of the assay.

Turning to “AGACAUGAGGAUCACCCAUGUAGUAUGGAUACCAGAUCCAGAUUUAUCCCUUGGCAGCUGUGGUACAGCGAUGGAUUGCUCCUAG”, the “apparent Kd” value stood at 38 nM with MS2 coat protein [1] (designed as: OFF switch for theophylline, no ligand) and 39.8 nM in the data set on MS2 coat protein [1] (ligand present: theophylline, designed as: OFF switch for theophylline).
Regarding “UCUUACUUGGUAGAUACCAGCGUGUUAUCUUUCUUUUGACAUGAGGAUCACCCAUGUAUAUGCCCUUGGCAGCUGCAUAGUGUGU”, the figures for the “apparent Kd” value in the data set with MS2 coat protein [1] (setting [3]) and with MS2 coat protein [1] (setting [4]) were 34.9 nM and 35.1 nM, respectively.
On to “AUCGUACCUAAUGAUACCAGCAAGUGAUCAUAACAUGAGGAUCACCCAUGUAAUCAGUGAUGCCCUUGGCAGCAUAAUCGUUACA”, for which the “apparent Kd” value stood at 163 nM in the data set on MS2 coat protein [1] (setting [3]) and 127 nM in the data set with MS2 coat protein [1] (setting [4]).
Take “CGCACAGAGAAUGAUACCAGCGAGGAAGCGACAUGAGGAUCACCCAUGUGCGAAUGAUCCCGCCCUUGGCAGCGUAAGUGAUCCC”: the results for the “apparent Kd” value in the data set with MS2 coat protein [1] (setting [3]) and in the data set on MS2 coat protein [1] (setting [4]) were 111 nM and 71.3 nM, respectively.
With “UAGGAUUAAGGAGGAUAUCGCCAAUAAGCUUCGCGAGAAGGCCUAUAUACAUGAGGAUCACCCAUGUUUGGUUGUUAGUGUCUU”, the “apparent Kd” value was 7.9 nM in the data set with MS2 coat protein [2] (setting [5]) and 10.6 nM with MS2 coat protein [2] (setting [6]).
As for “GGGCCCUUCUCAUAGGAUAUACUUUAUACCACAUGAGGAUCACCCAUGUAAACAUAAUUAAGAAAGUAGAAGGAUGACGAAAAUCG”, the “apparent Kd” value in the data set with MS2 coat protein [2] (setting [7]) came to 10.4 nM; in the data set on MS2 coat protein [2] (setting [8]), 8.98 nM.
As to “UAUUUGUUGAAGAAGGAGCGUACAUGAGGAUCACCCAUGUCCAACGUCUACGCGGGUUAUGUUAGCUAGGAUAUUCCGAAAUGG”, the “apparent Kd” value in the data set with MS2 coat protein [2] (setting [5]) is 28.3 nM; in the data set on MS2 coat protein [2] (setting [6]), 22.1 nM.
On to “CCAAACACUGGAGGAUAUGCAAGAACAUGAGGAUCACCCAUGUAGUAACGAUAAAGAAAACAAGCGCAGAAGGCCACAUCUCUA”, for which the “apparent Kd” value amounted to 14.2 nM in the data set with MS2 coat protein [2] (setting [7]) and 6.49 nM in the data set on MS2 coat protein [2] (setting [8]).
Regarding “CGUUAGCAGUAGAAGGUAGCCGGCAGGUCAGGGCGACCACAUGAGGAUCACCCAUGUCUAUGUUCUAAGGAUAUACUGACCCAA”, the “apparent Kd” value in the data set with MS2 coat protein [2] (setting [5]) came out at 5.2 nM; in the data set on MS2 coat protein [2] (setting [6]), 5.59 nM.
The matching figures for “UAACCCGUGUAGAAGGCAAGCUCCGCGCUGGUCGUCAUCACAUGAGGAUCACCCAUGUGGAAGAUUGAGGAUAUACGCGCGAUG”: 5.45 nM and 7.53 nM.
As for “AAUGACAUGAGGAUCACCCAUGUCCAUCUAAGCUCGGGUCUGCAGGAUAUUCCCGUGGGAUUAGGGAAGAAGGGCAGUGAUUGU”, the “apparent Kd” value in the data set on MS2 coat protein [2] (setting [7]) stood at 14 nM; in the data set on MS2 coat protein [2] (setting [8]), 7.02 nM.
As to “GUUGACGAGUCAGGAUAUGAUUAGUGGGAGAAACAGCAACUCACAUGAGGAUCACCCAUGUAUGUUCAGAAGGGACGCCGAUCA”, the “apparent Kd” value with MS2 coat protein [2] (setting [5]) amounted to 63.9 nM; with MS2 coat protein [2] (setting [6]) it was 183 nM.
For “UGACUGGUCGGAGGAUAUGGCAACACGUUUUCGCCAGAAGGCCGACAUGAGGAUCACCCAUGUGGGACACUAGGGCGACUUCCU”, the “apparent Kd” value came out at 166 nM with MS2 coat protein [2] (setting [5]) and 35.8 nM in the data set with MS2 coat protein [2] (setting [6]).
With “UUUUUAGGACAAGGAUAUUGAAUCGCACAUGAGGAUCACCCAUGUCCUCUGCAUACAGCGGACUUCAAGAAGGUGUCGACCAAU”, the “apparent Kd” value was 971 nM in the data set with MS2 coat protein [2] (setting [7]) and 832 nM in the data set with MS2 coat protein [2] (setting [8]).
The like results for “AGGAGACGCAAGGAGGAUAUUCAUAUGGUAACAUGAGGAUCACCCAUGUAGUUCUAGUUGGGACUGAAGAAGGCCUUGCUAGCGCA” were, in that order, 21.7 nM and 11.3 nM.
As to “GCACCUAGGUCAGGAUAUCAAAAUGUCAUACAUGAGGAUCACCCAUGUGUCGUUAAGUAACACUGUGAGAAGGGACAACUUGAA”, the “apparent Kd” value with MS2 coat protein [2] (setting [5]) came to 10.3 nM; with MS2 coat protein [2] (setting [6]), 8.82 nM.
The matching figures for “CCUCGUAAUGAGGAUAUUAGGAAUUCUGGUCCAUAAGAAGGCAUGACAUGAGGAUCACCCAUGUAGCGGAUGGG”: 102 nM and 145 nM.
Turning to “ACCCAGACAUGAGGAUCACCCAUGUAAAUAGAGUACAUCAGGAGAAGGUUCAAAGGGCCUACCCGAAAGGAUAUCCUCGGCGUA”, the figures for the “apparent Kd” value with MS2 coat protein [2] (setting [7]) and in the data set on MS2 coat protein [2] (setting [8]) were 30.8 nM and 25.7 nM, respectively.
Regarding “UCGAACGGGCAAGGAUAUCGAAGAUCCAAAAUUCGAGAAGGUGCAUGUGAUCGUCCGGUGUCACAUGAGGAUCACCCAUGUCAA”, the “apparent Kd” value in the data set with MS2 coat protein [2] (setting [5]) is 354 nM; with MS2 coat protein [2] (setting [6]), 179 nM.
The matching figures for “AUCAUGAUUUUAGGAUAUAUGACGUUAUACAAUGGACAUGAGGAUCACCCAUGUAGUCGCGCUCUAUAGAAGGAAAGCUCAGUU”: 44.1 nM and 36.5 nM.
Take “AGUUACAUGAGGAUCACCCAUGUCCGGUUGCGAGGACCGGUACGGCCGCCACUCGGGUACAUCCCAGAAAAUACUGAAUGCCUGC”: the “apparent Kd” value with MS2 coat protein [2] (designed as: ON switch for tryptophan, no ligand) stood at 55.4 nM; with MS2 coat protein [2] (ligand present: tryptophan, designed as: ON switch for tryptophan), 51 nM.
For “GCUACACAUGAGGAUCACCCAUGUCAGGUCACUGAAGGAUAUAUUACUUAAUCCUGGGUCAUAGAAGGUCAAUUGC”, the “apparent Kd” value in the data set on MS2 coat protein [2] (setting [7]) amounted to 31.4 nM; in the data set with MS2 coat protein [2] (setting [8]) it was 21.9 nM.
